In ChEMBL document CHEMBL4665722, “Discovery of a novel selective water-soluble SMAD3 inhibitor as an antitumor agent” (Bioorg Med Chem Lett, 2020):
In brackets after ≈: the same amount, converted by molar mass. Activity calls are given as the source filed them. The rule behind the calls is not given here.

Legend:
[1] = Solubility of the compound in water; format: physicochemical
Outline: (§1)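 Solubility of free base or HCl salt measured in pure water and in phosphate buffer pH 7.4 at room temperature, quantified by HPLC.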

A549 = experiment: Cytotoxicity against human A549 cells assessed as inhibition of cell growth by MTT assay; format: functional; conditions: read-out: TD50 (the source's name)
Outline: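 A549 cell growth measured by MTT assay. Value is the concentration giving 50% growth inhibition relative to controls, mean of three experiments.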

[2] = Solubility of the compound in PBS buffer at pH 7.4; format: physicochemical; outline: as §1
Lewis lung carcinoma [3] = experiment: Antitumor activity against mouse Lewis lung carcinoma cells allografted in ip dosed C57BL/6 mouse assessed as reduction in tumor weight administered for 20 consecutive days; conditions: dose microg/g 1.25-5, time 20.0 day
Lewis lung carcinoma [4] = experiment: Antitumor activity against mouse Lewis lung carcinoma cells allografted in ip dosed C57BL/6 mouse assessed as reduction in tumor volume administered for 20 consecutive days; conditions: dose microg/g 1.25-5, time 20.0 day
Mus musculus = experiment: Induction of NK-mediated antitumor immunity in ip dosed C57BL/6 mouse allografted with mouse Lewis lung carcinoma cells assessed as increase in NK cell infiltration in tumor by immunofluorescent staining based assay; conditions: dose microg/g 1.25-5
[5] = target: Mothers against decapentaplegic homolog 2 (Homo sapiens) (UniProt Q15796); experiment: Inhibition of TGF-beta induced SMAD2 phosphorylation in human A549 cells at 5 to 10 uM pretreated with compound for 2 hrs followed by TGF-beta stimulation by Western blot analysis; format: cell-based; conditions: dose microM 5-10, time 2.0 hrs
Chain of Mothers against decapentaplegic homolog 2 (Homo sapiens) (Q15796 whole entry): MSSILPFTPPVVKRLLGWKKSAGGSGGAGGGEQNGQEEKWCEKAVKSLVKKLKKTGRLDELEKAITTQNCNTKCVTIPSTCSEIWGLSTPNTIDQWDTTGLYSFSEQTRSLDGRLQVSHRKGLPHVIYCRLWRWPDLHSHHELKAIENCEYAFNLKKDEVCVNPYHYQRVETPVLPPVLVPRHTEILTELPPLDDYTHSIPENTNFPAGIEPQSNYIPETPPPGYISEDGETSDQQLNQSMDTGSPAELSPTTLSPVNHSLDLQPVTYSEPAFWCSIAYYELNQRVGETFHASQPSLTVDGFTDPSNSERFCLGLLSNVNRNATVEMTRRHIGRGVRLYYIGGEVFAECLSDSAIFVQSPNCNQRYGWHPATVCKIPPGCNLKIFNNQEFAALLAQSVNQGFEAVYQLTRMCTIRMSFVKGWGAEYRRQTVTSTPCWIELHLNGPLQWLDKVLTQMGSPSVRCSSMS
Outline: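 A549 cells pre-treated 2 h at 5 and 10 μM, then stimulated with 1 ng/mL TGF-β for 30 min. Lysates probed by western blot for phospho-SMAD2, SMAD2, phospho-SMAD3 and SMAD3. GAPDH served as loading control.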

[6] = target: Mothers against decapentaplegic homolog 3 (Homo sapiens) (UniProt P84022); conditions: NIH3T3
Chain of Mothers against decapentaplegic homolog 3 (Homo sapiens) (P84022 2-425 limits assumed): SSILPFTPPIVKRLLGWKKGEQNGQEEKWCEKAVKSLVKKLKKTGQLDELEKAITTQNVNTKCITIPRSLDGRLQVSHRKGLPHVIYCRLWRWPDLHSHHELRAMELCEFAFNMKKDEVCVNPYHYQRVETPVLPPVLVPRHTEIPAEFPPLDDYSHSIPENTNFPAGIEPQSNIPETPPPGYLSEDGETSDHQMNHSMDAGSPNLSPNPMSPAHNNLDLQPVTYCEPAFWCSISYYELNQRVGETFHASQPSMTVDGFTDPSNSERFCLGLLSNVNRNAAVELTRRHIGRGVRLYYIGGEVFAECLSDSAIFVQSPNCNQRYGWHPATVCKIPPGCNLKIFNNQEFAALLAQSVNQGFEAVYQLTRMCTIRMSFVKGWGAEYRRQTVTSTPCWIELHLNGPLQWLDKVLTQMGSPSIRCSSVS

Row | solubility [2] | inhibition [5] | Structure (SMILES) | CC50 (A549) | other results
1 |  |  | Cc1nc(C)c(CN2CC/C(=C\c3c(-c4ccccc4)n(C)c4ncccc34)C2=O)nc1C.Cl |  | solubility ([1]; water): > 94000 µg/mL
2 | 14 µg/mL (≈ 32 µM) |  | Cc1nc(C)c(CN2CC/C(=C\c3c(-c4ccccc4)n(C)c4ncccc34)C2=O)nc1C [listing 1 of 2 here] | 22 µM | 
3 |  | inactive | Cc1nc(C)c(CN2CC/C(=C\c3c(-c4ccccc4)n(C)c4ncccc34)C2=O)nc1C [listing 2 of 2 here] |  | Activity (Lewis lung carcinoma [3]): Dose-dependent effect; Activity (Lewis lung carcinoma [4]): Dose-dependent effect; Activity (Mus musculus): Dose-dependent effect
4 |  | inactive | COc1ccc(CN2CC/C(=C\c3c(-c4ccccc4)n(C)c4ncccc34)C2=O)cc1OC |  | 
5 | 6 µg/mL |  | COc1cc2c(cc1OC)CN(C(=O)/C=C/c1c(-c3ccccc3)n(C)c3ncccc13)CC2.Cl | 18.7 µM | ED50 [6]: 4.53 µM; solubility [1]: 141 µg/mL
